Unmarked numbers belong to inactive results. Results filed as inconclusive are left out. Activity calls are given as the source filed them.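 How the source made its calls, unless noted: active means cell viability at or below a set limit in both duplicate runs, the limit being the all-compound median minus 4 SD (cut at about 23% in these data, passing the limit was not always enough); inconclusive means no clear call, values can overlap the other calls; inactive means the rest.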
Legend:
[1] = S. cerevisiae growth inhibition in permissive medium (OD615), pilot counter-assay for S. cerevisiae lifespan shortening project, permissive growth control (AID 705;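 active means growth inhibition above 25% in both replicates, a cutoff set 3 SD above the mean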); conditions: OD615, 24 h, at 10 µM, active compounds read high
Outline: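 Timing: 24 h exposure, 30 °C / Material: Saccharomyces cerevisiae strain carrying genetically modified DeaD replicative-lifespan system / Signal: OD at 615 nm / Compound: 10 µM single dose, 0.25% DMSO / Medium: SC raffinose/galactose permissive medium / Evaluation: reduction in yeast growth (OD615)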

[2] = S. cerevisiae growth inhibition in restrictive medium, OD615, pilot screen, restrictive growth control, yeast lifespan reduction project (AID 706;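 active means growth inhibition above a set limit, 3 SD over mean compound inhibition, in both replicates, cut at about 43% in these data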;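 further: modified DeaD lifespan yeast strain shifted to restrictive glucose medium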); conditions: OD615, 48 h, at 10 µM, active compounds read high
Outline: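 System: Engineered S. cerevisiae DeaD strain | Detection: OD615 | Buffer or medium: CSMM-D glucose medium | Doses: 10 µM compound, 0.25% DMSO | Timing: 4 h pre-growth plus 48 h compound exposure, 30 °C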

[3] = doxorubicin toxicity protection in MRP-1 cells – H69AR cells, CellTiter-Glo, duplicate, MRP-1 activator project, pilot screen (AID 807;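 active means viability increase at or above a cutoff of the median across tested compounds plus 3 SD, cut at about 8.5% in these data, passing the limit was not always enough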;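 further: compound pretreatment 18-22 h then 72 h combined with doxorubicin; 0% = doxorubicin alone and 100% = vehicle without doxorubicin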); conditions: H69AR viability with doxorubicin, CellTiter-Glo luminescence; at 10 µM; active compounds read high
[4] = viability of HCT116 without oncogenic beta-catenin – human colon tumor cells, pilot screen (AID 823); conditions: HCT116 beta-catenin knockout viability, CellTiter-Glo, 60 h; at 10 µM; active compounds read low;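 further: 0% = wells killed by 20 µM Hyamine and 100% = untreated DMSO cell wells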
[5] = viability of PTEN-null HCT116 cells – cell-based, HCT116 clonal line, CellTiter-Glo, pilot screen (AID 824;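 active means viability at or below 27.92% in each of two runs, the all-compound median minus 4 SD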;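 further: 0% = 20 µM Hyamine control and 100% = vehicle cell control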); conditions: HCT116 PTEN-deleted viability, 60 h, at 10 µM, active compounds read low
[6] = RAM pathway blockade in budding yeast – dse1pr::URA3 reporter, 5-FOA selection, pilot screen (AID 869;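 active means inhibition over a set limit, the all-compound mean plus 3 SD, in both replicate runs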;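 further: 0% = DMSO wells with no growth and 100% = 10 µM 1-NA-PP1 with full growth; RAM network block rescues cells from 5-FOA so hits raise OD615 growth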); conditions: S. cerevisiae dse1pr::URA3 5-FOA growth, OD615, 2 d; at 10 µM; active compounds read high; strain carries analog-sensitive mutant Cbk1 kinase
[7] = RAM signaling pathway blockade in yeast – S. cerevisiae, Pdr1DBD-CYC8 efflux-inhibited sensitized strain, primary screen (AID 1298;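 active means RAM network inhibition above 8.4% in each of two replicates, 3 SD over the compound average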;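 further: 0% = DMSO untreated cells without growth and 100% = 10 µM 1-NA-PP1 full growth; higher means more yeast growth rescued from 5-FOA killing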); conditions: S. cerevisiae cbk1-as DSE1-URA3 strain, 5-FOA growth OD615, 2 d; at 50 µM; active compounds read high

| Structure (SMILES) | growth inhibition [1] [%] | growth inhibition [2] | viability increase [3] [%] | viability [4] [%] | viability [5] [%] | inhibition [6] [%] | RAM network inhibition [7] [%] |
| --- | --- | --- | --- | --- | --- | --- | --- |
| CC(=O)Nc1nonc1-c1nc2ccccc2n1N(C(C)=O)C(C)=O | 3.74 | 8.55% | -2.77 | 93.2 | 93.5 | 2.67 | 3.63 |
| O=C(c1cccc(C(=O)N2CCN(c3ccccc3F)CC2)c1)N1CCN(c2ccccc2F)CC1 | -6.5 | -6.43% | -2.61 | 56.8 | 54.9 | 3.28 | 4.24 |
| Cc1ccc(-n2c(SCC(N)=O)nc3c([nH]c4ccccc43)c2=O)cc1 | -15.5 | -5.78% | -2.14 | 91.3 | 87.5 | 0.24 | -0.05 |
| CC(=O)c1ccc(OCC(O)CN2CCC(C)CC2)cc1 (stereo not drawn) | -0.26 | 9.25% | -0.16 | 101 | 101 | 0.54 | -2.94 |
| O=C(c1ccc(CS(=O)(=O)c2ccc(Br)cc2)o1)N1CCN(c2ncccn2)CC1 | -4.05 | -7.28% | -4.3 | 86.2 | 96 | 1.94 | 3.64 |
| COc1ccc(CNC(=O)c2cnc3scc(C)n3c2=O)cc1 | -13.9 | -6.35% | 3.79 | 102 | 93.8 | 0.925 | 11.9 |
| COc1ccc(-c2nc(CSCC(=O)N3CCN(C(=O)c4ccco4)CC3)c(C)o2)cc1OC | -1.3 | 0.055% | -1.9 | 106 | 103 | -0.54 | 5.11 |
| C=CCSc1nnc2nc3c(nn12)c1cc(C)ccc1n3CC=C | 10.7 | 51.1% (active) | -3.51 | 88 | 82.6 | 1.21 | 3.23 |
| CCOC(=O)c1cnc2c(C#N)c(C)nn2c1-c1ccccc1 | -5.3 | 0.945% | -0.99 | 94 | 92.7 | 1.69 | 3.66 |
| COc1ccc(NS(=O)(=O)c2ccc(NS(=O)(=O)c3ccc(C)cc3)cc2)nn1 | -13.5 | -7.58% | 1.15 | 92.9 | 96.8 | 2.95 | 4.16 |
| N#CN=C1SCCS1 | -5.58 | -14.9% | -0.61 | 103 | 99 | 1.71 | 0.1 |
| O=C(CSc1nnc(-c2cccnc2)n1Cc1ccco1)c1ccc(Br)cc1 | 1.25 | 32.4% | -1.99 | 79.9 | 86.8 | 0.005 | 10 |
| CCCCCCn1c(CN2CCN(CCO)CC2)nc2c1c(=O)n(C)c(=O)n2C | -6.85 | -11.2% | -4.86 | 86.2 | 89.4 | 2.5 | 2.43 |
| Cc1cc(NC(=O)CSc2nnc(C)c(=O)[nH]2)no1 | -0.975 | 1.15% | 0.9 | 112 | 101 | 2.48 | 1.75 |
| Cc1cc(C)n2nc(Nc3ccccc3)cc2n1 | -3.93 | -10.7% | -4.34 | 90.1 | 89.7 | 1.97 | 4.89 |
| Cn1c(NC(=O)c2cc(Br)ccc2Cl)cc(=O)n(C)c1=O | 5.54 | -8.75% | -3.46 | 96.8 | 90.7 | 1.64 | 1.23 |
| O=C(Nc1ccc(N2CCCCC2)cc1)c1cncc(Br)c1 | 5.98 | 15.3% | -4.57 | 100 | 96.8 | 1.98 | 5.26 |
| Cc1ccc(S(=O)(=O)N2CCN(C(=O)CSc3nnc(C)s3)C2)cc1 | -14.3 | -10.7% | -1.75 | 91.9 | 87.3 | 1.31 | -0.22 |
| O=C(Cn1c(=O)oc2ccccc21)N1CCN(c2ccc(N3CCOCC3)nn2)CC1 | -0.78 | -14% | -2.65 | 101 | 101 | 1.31 | 2.63 |
| CCCOC(=O)c1ccc(OCC(O)CN2C(=O)NC(C)(C)C2=O)cc1 (stereo not drawn) | 1.83 | 1.78% | -0.77 | 96.9 | 97.2 | 0.14 | 0.77 |
| O=C(Nc1cnc2ccccc2c1)c1ccncc1 | -8.13 | -8.73% | -2.98 | 99.7 | 87.1 | 2.08 | 1.19 |
| Cc1cccc(NC(=O)c2ccccc2Br)n1 | 4.2 | 24% | -3.61 | 103 | 94 | 0.97 | 2.02 |
| COc1ccc(-n2nnc3c(=O)n(CC(=O)N4CCCc5ccccc54)cnc32)cc1 | -1.22 | -1.47% | -0.27 | 95.2 | 91.2 | 2.3 | 1.61 |
| CCOc1ccc2nc(NC(=O)Nc3cccs3)sc2c1 | -10.4 | -19.9% | -3.88 | 40.1 | 31.6 | 1.08 | 0.79 |

Source: PubChem BioAssay
